Where a SMILES comes first, the peptide text is derived from it. [ ]: non-standard residue; d: D form. The star is where a group is joined. X1 = COc1cccc2c1C(=O)c1c(O)c3c(c(O)c1C2=O)C[C@@](O)(/C(C)=N/OCC(=O)*)C[C@@H]3O[C@H]1C[C@H](N)[C@H](O)[C@H](C)O1; Phe(4-Cl) = N[C@@H](Cc1ccc(Cl)cc1)C(=O)O
What was measured:
HT-29 [1] = experiment: Cytostatic activity against human HT-29 cells preincubated for 24 hrs under serum free condition followed by compound washout and further incubation for 48 hrs in presence of serum by MTT assay; format: functional, cell-based
How it was run: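 HT-29 cells were exposed to the compound for 24 h, washed, and kept a further 48 h. Viability was read by MTT. Absorbances were normalized to untreated controls and fitted by nonlinear regression to dose-response curves to give IC50.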

[2] = Drug uptake in human HT-29 cells at 100 uM incubated for 3 hrs by flow cytometry; format: ADME, cell-based; conditions: ht-29, 3 h
How it was run: (§1)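 HT-29 cells were exposed to 100 µM conjugate for 3 h. Flow cytometry recorded the percentage of Dau-positive cells and the mean fluorescence intensity, in duplicate.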

[3] = Retention time of the compound using 0.1% TFA in water and 0.1% TFA in acetonitrile-water (80:20 v/v) as eluents by RP-HPLC analysis; format: physicochemical
How it was run: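 Analytical RP-HPLC. Eluent A was 0.1% TFA in water and eluent B was 0.1% TFA in acetonitrile-water (80:20, v/v). Gradient: 0% B held to 5 min, then to 90% B at 50 min. Flow 1 mL/min, detection at 220 nm. The column was a Phenomenex Aeris Peptide XB-C18 (250×4.6 mm, 3.6 μm) or a Nucleosil C18 (5 μm, 100 Å, 250×4.6 mm), depending on the conjugate series.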

[4] = Stability in serum free medium at 30 uM incubated for 3 hrs by LC/MS analysis
How it was run: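 Conjugates (30 μM) were incubated at 37 °C in serum-free medium. Samples were taken at 0 and 3 h, quenched with acetic acid, lyophilised, desalted on C18 spin columns and analysed by LC-MS.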

[5] = Drug uptake in human HT-29 cells at 100 uM incubated for 3 hrs by flow cytometry relative to control; format: ADME, cell-based; conditions: ht-29, 3 h; how it was run: as §1
[6] = Drug uptake in human HT-29 cells assessed as increase in fluorescence intensity at 25 uM incubated for 3 hrs by flow cytometry; format: ADME, cell-based; conditions: ht-29, 3 h
[7] = Stability in 2.5% fetal bovine serum containing medium at 30 uM measured after 24 hrs by LC/MS analysis; format: ADME, cell-free, Bos taurus; conditions: cattle
How it was run: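 Conjugates (30 μM) were incubated at 37 °C in medium containing 2.5% FBS. Samples were taken at 0, 3, 6 and 24 h, quenched with acetic acid, lyophilised, desalted on C18 spin columns and analysed by LC-MS. Cleavage products were identified by mass.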

[8] = Drug metabolism in rat liver lysosomes homogenate assessed as increase in Dau = Aoa-Leu-OH metabolite formation at 0.05 ug/ul after 1 hr by LC-MS analysis; format: ADME, subcellular, Lysosome; conditions: tissue homogenate
How it was run: (§2)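 Conjugates and rat liver lysosomal homogenate were each used at 0.05 µg/µL. Samples were taken at 0, 1, 3, 6 and 24 h. Metabolites were identified by LC-MS on a C18 column with a formic acid/acetonitrile gradient.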

[9] = Drug metabolism in rat liver lysosomes homogenate assessed as Dau-containing metabolite formation at 0.05 ug/ul after 24 hrs by LC-MS analysis; format: ADME, subcellular, Lysosome; conditions: tissue homogenate; how it was run: as §2
[10] = Drug uptake in human HT-29 cells assessed as increase in fluorescence intensity at 6.25 to 100 uM incubated for 3 hrs by flow cytometry; format: ADME, cell-based; conditions: ht-29, 3 h
How it was run: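 HT-29 cells were incubated for 3 h with conjugates at 6.25–100 µM. Cellular uptake of Dau fluorescence was measured by flow cytometry, in duplicate.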

[11] = Solubility of compound; format: physicochemical
HT-29 [12] = experiment: Cytotoxicity against human HT-29 cells assessed as reduction in cell viability by measuring decrease in fluorescence intensity at 100 uM incubated for 3 hrs by flow cytometry; format: cell-based; conditions: ht-29, 3 h

SMILES	IC50 (HT-29 [1]) [µM]	Drug uptake [2]	Retention time [3] [min]	Stability [4]	Drug uptake [5] [%]	Drug uptake [6]	Stability [7]	Drug metabolism [8]	Drug metabolism [9]	Drug uptake [10]	solubility [11]	Activity (HT-29 [12])
COc1cccc2c1C(=O)c1c(O)c3c(c(O)c1C2=O)C[C@@](O)(/C(C)=N/OCC(=O)N[C@@H](CC(C)C)C(=O)N[C@@H](CCCNC(=N)N)C(=O)N[C@@H](CCCNC(=N)N)C(=O)N[C@@H](Cc1ccc(O)cc1)C(=O)N[C@@H](C)C(=O)N[C@@H](Cc1cnc[nH]1)C(=O)N[C@@H](CC(C)C)C(=O)NCC(=O)N[C@@H](Cc1ccc(O)cc1)C(=O)N[C@@H](C)C(=O)N[C@H](C(N)=O)[C@@H](C)O)C[C@@H]3O[C@H]1C[C@H](N)[C@H](O)[C@H](C)O1 (X1-LRRYAHLGYAT-NH2)	> 100	Active	27.7 to 30.4									
COc1cccc2c1C(=O)c1c(O)c3c(c(O)c1C2=O)C[C@@](O)(/C(C)=N/OCC(=O)N[C@@H](CC(C)C)C(=O)N[C@@H](CCCNC(=N)N)C(=O)N[C@@H](CCCNC(=N)N)C(=O)N[C@@H](Cc1ccc(O)cc1)C(=O)N[C@H](C(=O)N[C@@H](C)C(=O)N[C@@H](CC(C)C)C(=O)NCC(=O)N[C@@H](Cc1ccc(O)cc1)C(=O)N[C@@H](C)C(=O)N[C@H](C(N)=O)[C@@H](C)O)C(C)C)C[C@@H]3O[C@H]1C[C@H](N)[C@H](O)[C@H](C)O1 (X1-LRRYVALGYAT-NH2)	36.8	Active	29 to 31.7									
COc1cccc2c1C(=O)c1c(O)c3c(c(O)c1C2=O)C[C@@](O)(/C(C)=N/OCC(=O)N[C@@H](CC(C)C)C(=O)N[C@@H](CCCNC(=N)N)C(=O)N[C@@H](CCCNC(=N)N)C(=O)N[C@@H](Cc1ccc(O)cc1)C(=O)N[C@H](C(=O)N[C@@H](Cc1cnc[nH]1)C(=O)N[C@@H](C)C(=O)NCC(=O)N[C@@H](Cc1ccc(O)cc1)C(=O)N[C@@H](C)C(=O)N[C@H](C(N)=O)[C@@H](C)O)C(C)C)C[C@@H]3O[C@H]1C[C@H](N)[C@H](O)[C@H](C)O1 (X1-LRRYVHAGYAT-NH2)	> 100	Active	27.2 to 29.9									
COc1cccc2c1C(=O)c1c(O)c3c(c(O)c1C2=O)C[C@@](O)(/C(C)=N/OCC(=O)N[C@@H](CC(C)C)C(=O)N[C@@H](CCCNC(=N)N)C(=O)N[C@@H](CCCNC(=N)N)C(=O)N[C@@H](Cc1ccc(O)cc1)C(=O)N[C@H](C(=O)N[C@@H](Cc1cnc[nH]1)C(=O)N[C@@H](CC(C)C)C(=O)N[C@@H](C)C(=O)N[C@@H](Cc1ccc(O)cc1)C(=O)N[C@@H](C)C(=O)N[C@H](C(N)=O)[C@@H](C)O)C(C)C)C[C@@H]3O[C@H]1C[C@H](N)[C@H](O)[C@H](C)O1 (X1-LRRYVHLAYAT-NH2)	24.1 to 27.9		28.6 to 31.3	Stable	80	Active	Stable					
COc1cccc2c1C(=O)c1c(O)c3c(c(O)c1C2=O)C[C@@](O)(/C(C)=N/OCC(=O)N[C@@H](CC(C)C)C(=O)N[C@@H](CCCNC(=N)N)C(=O)N[C@@H](CCCNC(=N)N)C(=O)N[C@@H](Cc1ccc(O)cc1)C(=O)N[C@H](C(=O)N[C@@H](Cc1cnc[nH]1)C(=O)N[C@@H](CC(C)C)C(=O)N[C@@H](Cc1ccccc1)C(=O)N[C@@H](Cc1ccc(O)cc1)C(=O)N[C@@H](CC(C)C)C(=O)N[C@H](C(N)=O)[C@@H](C)O)C(C)C)C[C@@H]3O[C@H]1C[C@H](N)[C@H](O)[C@H](C)O1 (X1-LRRYVHLFYLT-NH2)	3.2		30.7 to 32.3	Stable			Stable	Metabolite_Detected	Metabolite_Detected	Active	Soluble	
COc1cccc2c1C(=O)c1c(O)c3c(c(O)c1C2=O)C[C@@](O)(/C(C)=N/OCC(=O)N[C@@H](CC(C)C)C(=O)N[C@@H](CCCNC(=N)N)C(=O)N[C@@H](CCCNC(=N)N)C(=O)N[C@@H](Cc1ccc(O)cc1)C(=O)N[C@H](C(=O)N[C@@H](Cc1cnc[nH]1)C(=O)N[C@@H](CC(C)C)C(=O)NCC(=O)N[C@@H](C)C(=O)N[C@@H](C)C(=O)N[C@H](C(N)=O)[C@@H](C)O)C(C)C)C[C@@H]3O[C@H]1C[C@H](N)[C@H](O)[C@H](C)O1 (X1-LRRYVHLGAAT-NH2)	> 100	Active	27.4 to 30.1									
COc1cccc2c1C(=O)c1c(O)c3c(c(O)c1C2=O)C[C@@](O)(/C(C)=N/OCC(=O)N[C@@H](CC(C)C)C(=O)N[C@@H](CCCNC(=N)N)C(=O)N[C@@H](CCCNC(=N)N)C(=O)N[C@@H](Cc1ccc(O)cc1)C(=O)N[C@H](C(=O)N[C@@H](Cc1cnc[nH]1)C(=O)N[C@@H](CC(C)C)C(=O)NCC(=O)N[C@@H](Cc1ccc(O)cc1)C(=O)N[C@@H](C)C(=O)N[C@@H](C)C(N)=O)C(C)C)C[C@@H]3O[C@H]1C[C@H](N)[C@H](O)[C@H](C)O1 (X1-LRRYVHLGYAA-NH2)	70.9	Active	28 to 30.7									
COc1cccc2c1C(=O)c1c(O)c3c(c(O)c1C2=O)C[C@@](O)(/C(C)=N/OCC(=O)N[C@@H](CC(C)C)C(=O)N[C@@H](CCCNC(=N)N)C(=O)N[C@@H](CCCNC(=N)N)C(=O)N[C@@H](Cc1ccc(O)cc1)C(=O)N[C@H](C(=O)N[C@@H](Cc1cnc[nH]1)C(=O)N[C@@H](CC(C)C)C(=O)N[C@@H](Cc1ccc(Cl)cc1)C(=O)N[C@@H](Cc1ccc(O)cc1)C(=O)N[C@@H](C)C(=O)N[C@H](C(N)=O)[C@@H](C)O)C(C)C)C[C@@H]3O[C@H]1C[C@H](N)[C@H](O)[C@H](C)O1 (X1-LRRYVHL[Phe(4-Cl)]YAT-NH2)	3.6		31.3 to 34	Stable			Stable	Metabolite_Detected	Metabolite_Detected	Active	Soluble	Toxic

Reference: ChEMBL document CHEMBL4350976, “Sequence modification of heptapeptide selected by phage display as homing device for HT-29 colon cancer cells to improve the anti-tumour activity of drug delivery systems” (Eur J Med Chem, 2019)
